A selection: hits, their analogues and other compounds. The true share with any hit is near 2.6%.
SIAE inh = human SIAE inhibitors, primary screen, biochemical, fluorescence polarization, FP-Rh probe, 1536-well HTS | 0.69% of 370,000 active | inhibition, % at 9.66 µM | SIAE FP-Rh probe binding | Sialate O-acetylesterase (Homo sapiens), Q9HAT2 | AID 1053197, 2014;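 active = inhibition above a cutoff: mean of compounds within the control limits plus 3 SD of those, cut at about 17% in these data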;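 note: 0% = plate median of compound wells and 100% = probe without SIAE protein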
Target sequence (Q9HAT2 whole entry, looked up): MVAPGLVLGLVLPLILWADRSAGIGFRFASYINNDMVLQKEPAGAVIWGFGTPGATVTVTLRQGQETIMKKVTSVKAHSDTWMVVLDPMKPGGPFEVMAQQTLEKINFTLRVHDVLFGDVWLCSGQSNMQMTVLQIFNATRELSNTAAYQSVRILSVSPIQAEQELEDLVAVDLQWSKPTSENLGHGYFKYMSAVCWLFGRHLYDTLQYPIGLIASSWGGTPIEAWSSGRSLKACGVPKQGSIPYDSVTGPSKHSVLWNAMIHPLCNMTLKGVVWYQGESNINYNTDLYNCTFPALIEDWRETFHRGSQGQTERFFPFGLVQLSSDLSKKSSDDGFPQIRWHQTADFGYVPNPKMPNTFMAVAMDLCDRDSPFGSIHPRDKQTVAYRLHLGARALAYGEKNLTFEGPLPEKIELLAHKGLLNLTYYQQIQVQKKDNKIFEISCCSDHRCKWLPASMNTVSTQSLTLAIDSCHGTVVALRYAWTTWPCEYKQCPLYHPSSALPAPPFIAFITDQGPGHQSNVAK
mABHD4 FP = ABHD4 inhibitors, primary screen, biochemical, fluorescence polarization, mouse; purified mABHD4, FP-Rh probe fluorescence polarization; inhibition, % at 8.92 µM; 0.54% of 370,000 active;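 active = inhibition exceeding the mean over every tested compound plus 3 SD, cut at about 30% in these data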;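 note: 0% = plate median of compound wells and 100% = S159A mutant with DMSO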
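Assay system: Wild-type mouse ABHD4 protein | Medium: HEPES pH 7.0 buffer, 150 mM NaCl, 0.01% Pluronic F-127 | Incubation: Enzyme–compound pre-incubation 45 min, then probe 60 min, both 25 °C | Technique: Fluorescence polarization with parallel and perpendicular emission, 525/598 nm | Evaluation: % inhibition of FP-Rh probe binding versus controls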
TCR CD3 inh = inhibitors of human TCR-CD3 interaction, primary screen, biochemical, fluorescence, TAMRA-labeled TCR probe; T-cell receptor (TCR); inhibition, % at 9.4 µM; 0.37% of 360,000 active; AID 651800, 2012; in the data active = inhibition above about 19%;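 note: recombinant mutant TCR 2C K166C tagged with TAMRA read by polarization; 0% = receptor in buffer alone and 100% = receptor with positive control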
PRMT1 FP inh = PRMT1 methyltransferase inhibitors, primary screen, biochemical, fluorescence polarization. inhibition, % at 2.79 µM. recombinant PRMT1, activity-based probe fluorescence polarization. 1.3% of 370,000 active. AID 652257, 2013;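 active = inhibition above about 21% made by adding two undisclosed values, limit read from the data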
HTRA1 inhibitor = HTRA1 serine protease inhibitors, primary screen, biochemical, fluorescence polarization, HTS; 0.5% of 340,000 active; inhibition, % at 5.96 µM; AID 504803, 2011; Q92743; recombinant HTRA1, FP-rhodamine activity-based probe; in the data active = inhibition above about 36%;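 note: 0% = enzyme with DMSO and 100% = wells lacking enzyme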
ABHD4 confirm = ABHD4 inhibitors, retest, confirmation, biochemical, fluorescence polarization, mouse | shares compounds with mABHD4 FP | inhibition, % at 8.92 µM | AID 720658, 2013 | 55% of 1,800 active | purified mABHD4, FP-Rh probe fluorescence polarization;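 active = mean inhibition across replicates above the hit cutoff set in the primary screen, cut at about 30% in these data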;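 note: 0% = wild-type ABHD4 with DMSO and 100% = catalytically dead S159A mutant with DMSO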
* hit, by the source's call; . = no result given.

SMILES | SIAE inh | mABHD4 FP | TCR CD3 inh | PRMT1 FP inh | HTRA1 inhibitor | ABHD4 confirm
CN(C)c1ccc(CNC(=O)CCS(=O)(=O)c2ccc3c(c2)n(C)c(=O)c(=O)n3C)cc1 | . | . | . | . | 3.5 | .
Cc1ccc(NC2=C(Cl)C(=O)c3ccccc3C2=O)cc1 | 9.9 | 11.9 | -0.5 | 3.4 | 4.5 | .
COc1ccc(-c2nn(-c3ccccc3)cc2/C=N/NC(=O)c2ccc(Br)o2)cc1 | -92.1 | -12.1 | -7.0 | 2.6 | -14.6 | .
Cc1cccn2c(CNCCSc3nccn3C)c(C(=O)N3CCCCC3)nc12 | -7.8 | 34.8* | 7.8 | 1.4 | -1.4 | -5.6
O=C(N/N=C/c1cc(Br)ccc1O)c1ccncc1 | -0.9 | 9.5 | -11.4 | -6.5 | 11.6 | .
COc1ccc(OC)c(C2CC(=O)N3CN(c4cccc(Cl)c4)CSC3=C2C#N)c1 (stereo unspecified) | -0.5 | 5.0 | -6.2 | 18.0 | 1.6 | .
Cc1ccc(S(=O)(=O)N2CCN(C(=O)COC(=O)c3cncc(Br)c3)CC2)c(C)c1 | -0.7 | 8.2 | -5.1 | -3.6 | -4.8 | .
Cc1ccc(Cl)cc1NC(=O)N(C)CCOC(=O)Nc1cccc(Cl)c1 | 1.5 | -16.4 | -6.5 | -1.4 | . | .
O=[N+]([O-])c1cccc(-c2ccc(/C=N/NC(=S)Nc3ccccc3)o2)c1 | 7.5 | 10.8 | 4.9 | 0.2 | -3.4 | .
CCOC(=O)c1sc2nc(C)cc(C)c2c1N | -6.6 | -3.4 | 6.8 | 0.5 | -6.6 | .
Cc1cn(CC(=O)NCc2ccccc2)c(=O)[nH]c1=O | -3.2 | -3.0 | -6.4 | 0.0 | 5.3 | .
O=C(O)[C@H]1CC=C[C@H]2CCN(Cc3ccc(Cl)c(Cl)c3)C(=O)[C@@H]12 | -4.6 | 30.2* | 0.7 | 7.5 | 25.6 | 21.1
CC(Oc1ccc2c(-c3ccccc3)cc(=O)oc2c1)C(=O)NCC1CCC(C(=O)O)CC1 (stereo unspecified) | -1.0 | 48.7* | 8.6 | -4.4 | -1.7 | 38.5*
Cc1ccc(N=Cc2cc3c(cc2[N+](=O)[O-])OCO3)cc1[N+](=O)[O-] | 4.2 | 41.9* | 5.8 | 25.1* | . | 30.1*
C[C@@H]1C=CCCO[C@]12C(=O)N(CC1CC1)c1cccc(Br)c12 | 8.7 | 39.7* | 4.3 | -4.4 | . | 40.0*
NC1=C(Br)C(=O)c2ncccc2C1=O | 2.1 | 6.1 | -1.5 | 9.8 | 13.5 | .
O=C1C(Cl)=C(Nc2ccc(O)cc2)C(=O)c2ccccc21 | 12.6 | 41.0* | -2.5 | 36.3* | 23.1 | 54.0*
O=C(O)C1Nc2c(O)cccc2C2C=CCC12 (stereo unspecified) | 63.9* | 43.5* | 71.9* | 19.1 | 50.1* | 47.2*
C(=N\Nc1nc2ccccc2[nH]1)/c1ccccn1 | 2.6 | 33.7* | -6.5 | 2.2 | 33.9 | 32.4*
CNc1sc(C(=O)c2ccc(F)cc2)c(N)c1-c1nc2ccccc2s1 | -3.2 | 31.9* | 5.0 | 1.8 | 18.5 | 68.3*
CCOC(=O)c1c(C)[nH]c2cc(Br)c(O)cc12 | 6.2 | 38.8* | 3.0 | 0.6 | 0.4 | 59.7*
CC(C)CCNC(=O)c1ccc2c(SCC(=O)O)c3c(nc2c1)CCC3 | -0.8 | 45.6* | -9.8 | 0.3 | -10.4 | 9.4
Cc1ccc(-c2cc(NC(=O)Cc3c(C)[nH]c4ccccc34)ccc2Nc2cccnc2)cc1 | 8.1 | 32.3* | -1.9 | 5.4 | . | 37.1*
O=C(O)c1ccc(NS(=O)(=O)c2ccc3c(c2)C(=O)c2ccccc2C3=O)cc1 | 4.7 | 36.2* | -3.6 | -0.4 | . | 58.0*
O=C(O)c1cc(NN=Nc2cccc([N+](=O)[O-])c2)cc([N+](=O)[O-])c1 | -17.5 | 69.0* | 1.8 | 6.3 | -3.6 | 73.2*
SMILES | SIAE inh | mABHD4 FP | TCR CD3 inh | PRMT1 FP inh | HTRA1 inhibitor | ABHD4 confirm
O=C1NN(c2ccccc2)C(=O)/C1=C\c1ccc(-c2cc([N+](=O)[O-])ccc2O)o1 | 2.3 | 33.6* | -0.3 | 0.8 | 15.0 | 44.3*
Cc1cc2nc3c(nc2cc1C)CCCC3 | -0.5 | -0.5 | 4.9 | -3.7 | -5.5 | .
Oc1ccc(C=NNc2nc3ccccc3s2)c(O)c1 | -1.5 | 42.5* | 5.8 | -3.6 | 35.4 | 35.9*
COC(=O)C1=C(C)N(Cc2ccccc2C(F)(F)F)C(=NCc2ccc(OC)cc2)NC1c1cccc(F)c1 (stereo unspecified) | 0.8 | 42.3* | -3.8 | -0.5 | . | 66.4*
CCCSc1nnc(-c2cccc(S(=O)(=O)N(C)C)c2)n1-c1cc(OC)ccc1OC | 1.9 | 2.8 | -9.3 | -3.2 | -8.4 | .
Cc1nn(-c2ccccc2)c2c1C(c1ccc([N+](=O)[O-])cc1)C(C#N)=C(N)O2 (stereo unspecified) | 9.4 | 41.7* | -6.6 | 15.9 | 11.5 | 11.1
COc1ccc(C(=O)NCCCCCCNC(=O)c2ccc(OC)cc2)cc1 | -12.5 | -15.4 | -7.2 | 6.9 | -1.5 | .
Cc1cccc(Cc2c(C)nc3c(C(=O)N4CCN(Cc5ccc6c(c5)OCO6)CC4)cnn3c2C)c1 | -2.0 | 36.2* | 4.0 | 0.8 | -7.4 | 38.1*
CN(c1ccc(O)cc1)c1nc(O)c(C2=c3ccccc3=NC2=O)s1 | 2.3 | 43.1* | -2.8 | 5.8 | 7.0 | 64.9*
CN1CC=C2C(C#N)=C(N)C(C#N)(C#N)[C@H](c3ccoc3)[C@H]2C1 | . | . | . | . | 24.2 | .
CCc1ccc(C2NC(=O)c3ccccc3O2)cc1 (stereo unspecified) | 2.4 | -1.4 | -2.7 | -1.1 | -1.5 | .
C=CCN1C(=O)c2[nH]nc(-c3ccccc3)c2C1c1ccc(C)cc1 (stereo unspecified) | -1.9 | -10.7 | -3.7 | 0.5 | . | .
N#C/C(=C/C1=C(N2CCOCC2)C(=C/c2ccc(Cl)cc2Cl)/CC1)C(=O)Nc1ccccc1F | -9.8 | 40.0* | 5.4 | 2.5 | -5.4 | -19.0
Cc1cc(-c2n[nH]c(=S)n2CC(C)C)cs1 | 10.8 | 31.9* | 2.7 | -3.9 | -2.1 | -5.8
C[N+](C)(CCOc1ccccc1)Cc1ccccc1 | 9.0 | 27.6 | 7.4 | 10.9 | 3.7 | .
O=C(O)c1cc(NN=Nc2ccc(Br)cc2)cc([N+](=O)[O-])c1 | -7.1 | 67.7* | 5.1 | 6.1 | -5.1 | 67.2*
O=C(Nc1cccc(C(=O)O)c1)/C(=C/c1ccc([N+](=O)[O-])cc1)NC(=O)c1ccccc1 | -2.4 | -5.1 | 3.4 | -3.2 | -3.4 | .
N#CCC(=O)Nc1ccc(C(=O)OCC(=O)Nc2ccccc2Sc2ccccc2)cc1 | 7.5 | 52.3* | 9.1 | 0.6 | . | -77.0
CCN(CC)c1ccc(/C=N/NC(=O)c2cc3ccccc3[nH]2)cc1 | 16.1 | -1.3 | 6.2 | -0.1 | 1.7 | .
c1ccc(-c2nc(-c3ccccn3)nc(-c3ccccn3)n2)nc1 | -0.8 | 35.4* | 0.8 | -2.1 | 1.7 | 46.8*
CCOC(=O)c1c(-c2ccc(OC)cc2)oc2cc(Br)c(O)cc12 | 1.6 | 10.6 | 6.1 | 0.8 | -16.3 | .
C/C(=N\Nc1nc2ccccc2s1)c1cccs1 | 8.2 | 31.4* | -6.3 | 2.9 | 10.7 | 23.7
O=C(CCCN1C(=O)/C(=C\c2cccs2)SC1=S)Nc1ccc(O)cc1C(=O)O | -3.1 | 3.2 | 12.8 | 2.2 | 1.2 | .
Cc1ccc(/C=C2\SC(=S)N(C3CCS(=O)(=O)C3)C2=O)o1 (stereo unspecified) | 4.6 | 34.3* | 0.0 | 20.9 | 14.0 | -6.5
CCSC(=O)N=Nc1ccc(O)cc1 | 15.8 | 32.9* | 11.5 | 19.7 | 30.6 | 14.8

Screening results: PubChem BioAssay, The Scripps Research Institute Molecular Screening Center
